From ChEMBL document CHEMBL3576816, “5'-Silylated 3'-1,2,3-triazolyl Thymidine Analogues as Inhibitors of West Nile Virus and Dengue Virus” (J Med Chem, 2015)
pEC50: −log10 of the molar value. The source made the active and inactive calls. The rule behind the calls is not given here.

Columns and labels:
[1] = tested on: unidentified influenza virus; assay: Antiviral activity against Influenzae virus; assay type: functional, organism-based
West Nile virus [2] = assay: Antiviral activity against West Nile virus infected in BHK-WII RepRen1B cells assessed as inhibition of viral replication after 3 days by luciferase reporter gene assay; assay type: functional, organism-based; conditions: 72 h
[3] = Cytotoxicity against BHK cells infected with West Nile virus replicon assessed as cell viability at 10 uM after 3 days by CellTiter 96 aqueous one solution cell proliferation assay relative to control; assay type: cell-based, Mesocricetus auratus; conditions: hamster, bhk, 72 h, 10 µM
Outline: (§1)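 WNV replicon BHK cells, about 3 × 10^3/well, plated without antibiotic selection; next day compound in DMSO (10 μM final for screening, or eight serial dilutions), 3 days at 37°C, 5% CO2. Tetrazolium reagent, absorbance 450 nm, triplicate means versus DMSO wells; CC50 = 50% reduction in proliferation; CC50s mean ± SD of two experiments, top dose 200 μM.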

Human betaherpesvirus 5 = assay: Antiviral activity against Human cytomegalovirus; assay type: functional, organism-based
Dengue virus [4] = assay: Antiviral activity against Dengue virus infected in BHK pD2-hRucPac-2ATG cells assessed as inhibition of viral replication at 10 uM after 3 days by luciferase reporter gene assay relative to control; assay type: functional; conditions: 72 h
Outline: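 Renilla luciferase-bearing DENV subgenomic replicon BHK cells, kept on 3 μg/mL puromycin, seeded at 1.5 × 10^3/well without selection. Next day, 10 μM final compound in DMSO added to triplicate wells; MPA 1 μM as control inhibitor. After 3 days, medium swapped for live-cell Renilla substrate (1:1000, phenol-red-free DME, 10% FBS). Luminescence read; triplicate mean compared with DMSO-only wells.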

West Nile virus [5] = assay: Antiviral activity against West Nile virus infected in BHK-WII RepRen1B cells assessed as inhibition of viral replication at 10 uM after 3 days by luciferase reporter gene assay relative to control; assay type: functional; conditions: 72 h
Outline: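 Compound (DMSO, 10 μM final) added next day in triplicate; lycorine 1 μM served as control inhibitor. Three days on, live-cell Renilla substrate (1:1000 in phenol-red-free DME, 10% FBS) replaced medium. Luminescence measured; triplicate means compared with DMSO-alone wells.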

[6] = tested on: Human immunodeficiency virus 1; assay: Antiviral activity against HIV1; assay type: functional, organism-based
[7] = molecular target: Human immunodeficiency virus type 1 reverse transcriptase (Human immunodeficiency virus 1) (UniProt Q72547); assay: Inhibition of HIV1 reverse transcriptase
[8] = Cytotoxicity against BHK cells infected with Dengue virus replicon assessed as cell viability after 3 days by CellTiter 96 aqueous one solution cell proliferation assay; assay type: cell-based, Mesocricetus auratus; conditions: hamster, 72 h
Outline: as §1, with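 “DENV” for “WNV”, “1.5” for “about 3”, “Tetrazolium (MTS-type)” for “Tetrazolium”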

dengue virus type 3 = assay: Displacement of [3H]-SAM from biotinylated Dengue virus 3 methyltransferase expressed in Escherichia coli at 20 uM preincubated for 20 mins followed by [3H]-SAM addition measured after 15 mins by scintillation counting analysis
Outline: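 Biotinylated refolded E. coli-expressed DENV3 MTase (580 nM) with SPA beads (1.5 mg/mL) and 20 μM competitor (compound, SAM or sinefungin) in Tris pH 7.5 buffer with NaCl, KCl, MgCl2, MnCl2, CHAPS, 20 min at 23°C; 3H-SAM (425 nM) added, 15 min at 23°C, centrifuged, scintillation proximity counting.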

Dengue virus [9] = assay: Antiviral activity against Dengue virus infected in BHK pD2-hRucPac-2ATG cells assessed as inhibition of viral replication after 3 days by luciferase reporter gene assay; assay type: functional, organism-based; conditions: 72 h
Outline: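 BHK DENV subgenomic replicon line carrying Renilla luciferase, kept on 3 μg/mL puromycin; 1.5 × 10^3 cells/well plated without selection, compounds in DMSO added next day to triplicate wells, at 10 μM final for screening or eight serial dilutions. Live-cell Renilla substrate after 3 days, luminescence versus DMSO wells; EC50 = 50% luciferase reduction; MPA 1 μM control.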

[10] = Cytotoxicity against BHK cells infected with Dengue virus replicon assessed as cell viability at 10 uM after 3 days by CellTiter 96 aqueous one solution cell proliferation assay relative to control; assay type: cell-based, Mesocricetus auratus; conditions: hamster, bhk, 72 h, 10 µM
Outline: as §1, with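 “DENV” for “WNV”, “1.5” for “about 3”, “Tetrazolium (MTS-type)” for “Tetrazolium”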

Hepatitis C virus = assay: Antiviral activity against HCV; assay type: functional, organism-based; conditions: Hepacivirus hominis
[11] = Cytotoxicity against BHK cells infected with West Nile virus replicon assessed as cell viability after 3 days by CellTiter 96 aqueous one solution cell proliferation assay; assay type: cell-based, Mesocricetus auratus; conditions: hamster, 72 h; outline: as §1
dengue virus type 2 [12] = assay: Antiviral activity against Dengue virus type 2 New Guinea C infected in African green monkey Vero cells assessed as reduction in viral titer at 10 uM after 2 days by Giemsa staining assay relative to control; assay type: functional; set-up: scale not given: the % may be the effect or the level left
Outline: (§2)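 Vero cells, 4 × 10^5/well, infected with DENV-2 New Guinea C at MOI 0.2 for 2 h at 37°C, washed, then compound added (10 μM; MPA 1.0 μM). Supernatant taken after 2 days, clarified, 10-fold dilutions plaqued on Vero under methylcellulose for 5 days, fixed, Giemsa-stained; titer as PFU/mL, percent reduction; 10 μM from two experiments, 1.0 μM from one.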

dengue virus type 2 [13] = assay: Antiviral activity against Dengue virus type 2 New Guinea C infected in African green monkey Vero cells assessed as reduction in viral titer at 1 uM after 2 days by Giemsa staining assay relative to control; assay type: functional; set-up: scale not given: the % may be the effect or the level left; outline: as §2

Compound | Activity [1] | pEC50 (West Nile virus [2]) | Activity [3] [%] | Activity (Human betaherpesvirus 5) | inhibition at 10 µM (Dengue virus [4]) [%] | inhibition at 10 µM (West Nile virus [5]) [%] | Activity [6] | inhibition [7] | CC50 [8] [µM] | inhibition (dengue virus type 3) | pEC50 (Dengue virus [9]) | Activity [10] [%] | Activity (Hepatitis C virus) | CC50 [11] [µM] | Activity (dengue virus type 2 [12]) [%] | Activity (dengue virus type 2 [13]) [%]
Cc1cn([C@H]2C[C@H](n3nncc3C3CCCCC3)[C@@H](CO[Si](C)(C)C(C)(C)C)O2)c(=O)[nH]c1=O | inactive | 5.15 | 100 | inactive | 75 | 85 | inactive | inactive | 22 | Active | 5.12 | 93 | inactive | 24 |  | 
Cc1cn([C@H]2C[C@H](NS(=O)(=O)c3ccc4ccccc4c3)[C@@H](CO[Si](C)(C)C(C)(C)C)O2)c(=O)[nH]c1=O |  | 5.08 |  |  |  |  |  |  | 14 | Active | 5.13 |  |  | 12 |  | 
Cc1cn([C@H]2C[C@H](n3nncc3-c3ccccc3)[C@@H](CO[Si](C)(C)C(C)(C)C)O2)c(=O)[nH]c1=O | inactive | 5.08 | 99 | inactive | 51 | 93 | inactive | inactive | 31 | Active | 4.85 | 93 | inactive | 32 |  | 
Cc1cn([C@H]2C[C@H](NC(=O)CCCCc3ccc(F)cc3)[C@@H](CO[Si](C)(C)C(C)(C)C)O2)c(=O)[nH]c1=O |  | 4.82 |  |  |  |  |  |  | 22 | Active | 5.02 |  |  | 23 | 67 | 
COc1ccc2cc(-c3cn([C@H]4C[C@H](n5cc(C)c(=O)[nH]c5=O)O[C@@H]4CO[Si](C)(C)C(C)(C)C)nn3)ccc2c1 | inactive | 5.13 | 100 | inactive | 57 | 92 | inactive | inactive | 21 | Active | 5.08 | 96 | inactive | > 200 | 98 | 
COc1c(C)c2c(c(O)c1C/C=C(\C)CCC(=O)O)C(=O)OC2 [MYCOPHENOLIC ACID] |  |  |  |  |  |  |  |  |  |  |  |  |  |  |  | 68
COc1ccc2cc(-c3cnnn3[C@H]3C[C@H](n4cc(C)c(=O)[nH]c4=O)O[C@@H]3CO[Si](C)(C)C(C)(C)C)ccc2c1 | inactive | 5.54 | 100 | inactive | 85 | 97 | inactive | inactive | 7.9 | Active | 5.14 | 86 | inactive | 13 |  | 
Cc1cn([C@H]2C[C@H](NC(=O)Nc3cccc4ccccc34)[C@@H](CO[Si](C)(C)C(C)(C)C)O2)c(=O)[nH]c1=O |  |  |  |  |  |  |  |  | 23 | Active | 4.96 |  |  |  |  | 
